Bioassay records: PubChem BioAssay, several laboratories
Sampled rows, rich in hits. Any-hit rate of the full collection: about 5.1%.
STAT3 act: increases IL-6 driven STAT3 reporter signal. U3A cells, IL-6 STAT3-luciferase reporter, luminescence; 100% = signal with IL-6 EC80 alone. AID 871. activation (% of control), % at 5.6 µM. 190,000 tested, 0.91% active;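 active = activation above the screen-wide mean of compound activation plus 3 SD, cut at about 130% in these data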
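Material: STAT3-luciferase reporter U3A cells. Controls: IL-6-treated wells, 100% activation. Read-out: % activation versus median of IL-6-stimulated wells. Probe or stimulus: IL-6 stimulus at 33 ng/mL final. Timing: compound 1 h, then IL-6 6 h at 37 °C. Signal: reporter luminescence signal.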
NF-kB expr up: raises NF-kB expression in human neuronal cells | NF-kB reporter expression; active compounds read high | 190,000 tested, 1.6% active | fold change at 12.5 µM | AID 1239; in the data active = fold change above about 3.3
STAT3 blocker: STAT3 signaling inhibition; U3A cells, IL-6 STAT3-luciferase reporter, luminescence; host cell line lacks STAT1; inhibition, % at 5.5 µM; 190,000 tested, 0.89% active;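 active = inhibition above the mean inhibition across all screened compounds plus 3 SD, cut at about 44% in these data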
APP 5'UTR act: APP 5'UTR luciferase reporter activation; 190,000 tested, 1% active; activation, % at 2 µM; SH-SY5Y APP 5'UTR luciferase reporter, luminescence; zero percent = DMSO vehicle wells;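 active = activation above a set limit, based on mean plus 3 SD of controls, cut at about 140% in these data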
STAT1 blocker: STAT1 signaling inhibition; NIH 3T3 STAT1-luciferase reporter, IFN-gamma, luminescence; inhibition, % at 5.5 µM; 200,000 tested, 0.35% active; AID 920;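 active = inhibition above a set limit, the mean inhibition across all tested compounds plus 3 SD, cut at about 34% in these data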
STAT1 act: increases IFN-gamma driven STAT1 reporter signal. 200,000 tested, 2.6% active. NIH 3T3 STAT1-luciferase reporter, luminescence; 100% = IFN-gamma alone, no compound. activation (% of control), % at 5.5 µM;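 active = activation above the screen-wide mean activation plus 3 SD, cut at about 130% in these data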
Numbers stand for hits; n = inactive; x = not tested or not shown.

SMILES	STAT3 act	NF-kB expr up	STAT3 blocker	APP 5'UTR act	STAT1 blocker	STAT1 act
CCN(CC)c1ccc(C(=O)n2cnc3ccccc32)cc1	n	n	n	n	n	130
O=[N+]([O-])c1cccc(-c2nc3ccc([N+](=O)[O-])cc3[nH]2)c1	n	n	n	n	n	n
Cc1ccc(C(C[N+](=O)[O-])c2c(-c3ccccc3O)[nH][nH]c2=O)cc1 (configuration not stated)	n	n	n	n	n	n
Cc1ccc(Nc2nc(N)nc(-c3oc4ccccc4c3C)n2)cc1	154	x	n	n	n	156
CC(=O)Cn1cnc2sc(-c3ccccc3)cc2c1=O	n	3.7	n	n	n	145
CCOC(=O)/C=C(\C)Nc1cc(C)nn1-c1ccccc1	n	n	n	n	n	n
O=C(/C=C/c1ccccc1)NNC1=NS(=O)(=O)c2ccccc21	n	n	n	n	n	n
CN(C)C(=O)CN(c1ccc(F)c(Cl)c1)S(C)(=O)=O	135	n	n	n	n	n
CCc1ccc(NC(=O)Nc2cccc(OC)c2)cc1	n	n	n	161	n	146
C=CCn1cc(F)c(=O)n(CC=C)c1=O	n	n	n	n	n	n
CC(=O)NC1C(=O)Nc2c(C)cc(C)cc21 (configuration not stated)	n	n	n	n	n	138.2
O=C(Nc1ccc2cn[nH]c2c1)c1ccccc1F	n	n	n	n	n	147
CCN(CC)S(=O)(=O)c1cc(C(=O)OCC(=O)Nc2cccc(S(=O)(=O)N(C)C)c2)ccc1F	n	n	n	n	n	n
O=C(N/N=C/c1ccccn1)c1ccc([N+](=O)[O-])cc1	n	n	n	n	n	133
CC(Cc1c[nH]c2ccccc12)C(=O)O (configuration not stated)	n	n	n	n	n	n
Cc1nn(-c2ccccc2)c(N)c1C(O)(CSc1nccn1C)C(F)(F)F (configuration not stated)	n	n	n	x	n	n
CCCCOC(=O)Nc1nnc(C(C)C)s1	n	n	n	n	n	129.7
COc1c2ccoc2nc2c(OC)c(OCC(OC(C)=O)C(C)(C)O)ccc12 (configuration not stated)	x	n	x	n	n	n
O=C(Nc1ccc(NC(=O)c2cccs2)cc1Cl)c1ccco1	n	n	n	n	n	131.4
O=C(c1noc2c1CCCC2)N1CCC(CO)(Cc2ccccc2Cl)CC1	n	n	n	n	n	n
Cc1cc(C)nc(SCC(CSc2nc(C)cc(C)n2)C(=O)O)n1	n	n	n	n	n	n
CCc1ccc(C(=O)Nc2cc3c(cc2Cl)OCCCO3)cc1	n	4.6	n	n	n	150
N#Cc1c(NC(=O)C2CC(Cl)=CCC2C(=O)O)sc2c1CCCC2 (configuration not stated)	n	n	n	n	n	n
Cc1ccccc1-c1noc(-c2ccc(Cl)cc2)n1	n	3.38	n	n	n	n
CCn1cnc2cc(NCc3cccs3)ccc21	n	n	n	n	n	n
SMILES	STAT3 act	NF-kB expr up	STAT3 blocker	APP 5'UTR act	STAT1 blocker	STAT1 act
O=C(NC1CCCCC1)c1cc(-c2ccco2)on1	n	n	n	n	n	129.9
CCOC(=O)c1cc(-c2ccc(OC)cc2)n(CCC(=O)NC2CCN(Cc3ccccc3)CC2)c1C	n	n	n	n	n	n
CC(=C/c1ccco1)/C=N/N1CCN(c2ccccc2)CC1	n	3.85	n	n	n	n
COC(=O)Nc1ccc(S(=O)(=O)N2CCCC(C(=O)N3CCCCCC3)C2)cc1 (configuration not stated)	n	n	n	n	n	n
COc1ccccc1-c1cc(C(F)(F)F)nc(S(=O)(=O)CCCC(=O)Nc2cc(C)on2)n1	n	n	n	n	35	n
CC1=C/C(=N\OS(=O)(=O)c2ccccc2)C(C)=CC1=O	n	9.8	n	n	n	n
Cc1sc2ncn(CC(=O)NCCCC(=O)N3CCN(Cc4ccc5c(c4)OCO5)CC3)c(=O)c2c1C	n	n	n	n	n	n
O=C(NC(=S)N1CCCc2ccccc21)c1ccc(Br)cc1	133.2	n	n	n	n	n
CCOC(=O)c1c(C)[nH]c(C(=O)COC(=O)CNC(=O)C2CCCCC2)c1C	n	n	n	n	n	135.6
Cc1ccc(Nc2nc(-c3cccs3)cs2)nc1	n	4.9	80	172	64	n
COc1ccccc1Nc1nc(N)nc(-c2cc3ccccc3o2)n1	n	n	n	n	n	n
S=c1[nH]nc(-c2ccccc2)n1/N=C/c1ccc(-c2ccccc2Cl)o1	n	4.5	n	n	n	n
COc1ccc(-c2c(C)nn3c(N)c(C#N)cnc23)cc1OC	n	n	n	n	n	136.7
CCC1CCc2c(n(C)c3ccccc3c2=O)O1 (configuration not stated)	n	n	n	n	n	n
CCCCCC(=O)Nc1ccc(-c2csc(N)n2)cc1	n	x	n	n	n	n
CC(=O)/C(=C/c1ccccc1)C(=O)Nc1ccccc1C	n	n	n	n	n	n
COc1ccc(S(=O)(=O)NCC2CCC(C(=O)NCC(OC)OC)CC2)cc1 (configuration not stated)	n	n	n	n	n	n
C/C(=C\c1ccco1)CN1CCN(Cc2ccc(C)o2)C(CCO)C1 (configuration not stated)	n	n	n	n	n	n
Cc1ccc(OCCn2c(=O)n(C)c3ccccc32)cc1	n	n	n	n	n	150
Nc1nnnn1/N=C/c1cccc(O)c1	n	n	n	n	n	n
COc1ccc2c(c1)[nH]c(=O)c1sc3ccccc3c12	174	n	n	n	n	n
Oc1c(Br)cc(C=Nc2ccc3nc(-c4ccccc4)[nH]c3c2)c(O)c1Br	n	n	n	n	n	133
Cc1ccc(C(c2c(C)n(C)n(-c3ccccc3)c2=O)c2c(C)n(C)n(-c3ccccc3)c2=O)s1	n	n	n	n	n	n
N#CC1(c2ccc(NC(=O)c3ccccc3)cc2)CCCC1	n	n	n	n	n	147.2
CC(=O)Nc1nnc(Cc2c[nH]c3ccccc23)s1	n	n	n	n	n	n
SMILES	STAT3 act	NF-kB expr up	STAT3 blocker	APP 5'UTR act	STAT1 blocker	STAT1 act
CCOC(=O)c1cc(C(=O)c2ccccc2O)cn2c(=O)c3c(C)c(C)sc3nc12	n	n	n	n	n	n
CCOc1ccc(CN(C)C(=O)CCl)cc1	n	n	n	n	n	n
Cc1ccc(Nc2nnc(SCC(=O)NC3CCCc4ccccc43)s2)cc1 (configuration not stated)	n	n	n	n	n	n
CCCn1c(SCC(=O)Nc2cccc(S(=O)(=O)N3CCCC3)c2)n[nH]c1=O	n	n	n	n	n	n
O=C(NCCCN1CCOCC1)c1cccnc1SCc1ccccc1Cl	n	n	n	n	n	n
N/C(=N\OC(=O)COc1ccc(Cl)cc1Cl)c1ccccn1	n	5.2	n	n	n	n
Cc1cc(-c2ccccc2)nc(=O)[nH]1	n	n	n	n	n	n
CCC(=O)c1ccc(OCc2ccccc2)c(OC)c1	n	n	n	n	n	129.1
CCOC(=O)c1cc(-c2ccc(F)cc2)n(CCC(=O)NC2CCN(Cc3ccccc3)CC2)c1C	n	3.7	n	n	n	n
Cc1csc(NC(=O)c2ccc(S(C)(=O)=O)cc2)n1	n	n	n	n	n	130
